# High-throughput results deposited in PubChem BioAssay by several laboratories.
# NR3A LBD binder: binders of NR3A ligand-binding domain, primary screen, biophysical, differential scanning fluorimetry, uHTS. AID 1259313, 2017. Tm shift relative to glycine control, % at 25 µM. hit rate 2.5% among 340,000. NR3A LBD differential scanning fluorimetry, Tm shift; 0% = protein alone, 100% = glycine-bound protein;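 active = melting temperature shift of at least 10% of the positive control shift, at one fixed dose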
# Lipid droplet: inhibitors of hepatocyte lipid droplet formation, primary screen, imaging, high-throughput imaging, BODIPY stain | AML12 mouse hepatocytes, oleate lipid droplets | inhibition, % at 6.5 µM | hit rate 0.4% among 240,000;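 active = lipid droplet intensity inhibited by at least 50%, with more than 500 cells counted; inconclusive = wells with under 300 cells, treated as cytotoxic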
#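 Material: mouse AML12 hepatocyte cell line, fixed after treatment; Timing: compound with oleate, overnight; Technique: high-content imaging of BODIPY-stained droplets and DAPI nuclei; Probe or stimulus: oleate, 100 µM final; Dosing: compound at 6.5 µM only.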
# GC-B act: human GC-B receptor activators, primary screen, HEK293 GC-B cells, cGMP TR-FRET, EC30 CNP | hit rate 0.11% among 370,000 | Atrial natriuretic peptide receptor 2 (Homo sapiens), P20594 | activation, % at 10 µM | 0% at EC30 CNP, 100% saturating CNP;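 active = activation at 10 µM reaching about 35% in either raw or pattern-adjusted values, limit read from the data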
# Target sequence (P20594 whole entry, looked up): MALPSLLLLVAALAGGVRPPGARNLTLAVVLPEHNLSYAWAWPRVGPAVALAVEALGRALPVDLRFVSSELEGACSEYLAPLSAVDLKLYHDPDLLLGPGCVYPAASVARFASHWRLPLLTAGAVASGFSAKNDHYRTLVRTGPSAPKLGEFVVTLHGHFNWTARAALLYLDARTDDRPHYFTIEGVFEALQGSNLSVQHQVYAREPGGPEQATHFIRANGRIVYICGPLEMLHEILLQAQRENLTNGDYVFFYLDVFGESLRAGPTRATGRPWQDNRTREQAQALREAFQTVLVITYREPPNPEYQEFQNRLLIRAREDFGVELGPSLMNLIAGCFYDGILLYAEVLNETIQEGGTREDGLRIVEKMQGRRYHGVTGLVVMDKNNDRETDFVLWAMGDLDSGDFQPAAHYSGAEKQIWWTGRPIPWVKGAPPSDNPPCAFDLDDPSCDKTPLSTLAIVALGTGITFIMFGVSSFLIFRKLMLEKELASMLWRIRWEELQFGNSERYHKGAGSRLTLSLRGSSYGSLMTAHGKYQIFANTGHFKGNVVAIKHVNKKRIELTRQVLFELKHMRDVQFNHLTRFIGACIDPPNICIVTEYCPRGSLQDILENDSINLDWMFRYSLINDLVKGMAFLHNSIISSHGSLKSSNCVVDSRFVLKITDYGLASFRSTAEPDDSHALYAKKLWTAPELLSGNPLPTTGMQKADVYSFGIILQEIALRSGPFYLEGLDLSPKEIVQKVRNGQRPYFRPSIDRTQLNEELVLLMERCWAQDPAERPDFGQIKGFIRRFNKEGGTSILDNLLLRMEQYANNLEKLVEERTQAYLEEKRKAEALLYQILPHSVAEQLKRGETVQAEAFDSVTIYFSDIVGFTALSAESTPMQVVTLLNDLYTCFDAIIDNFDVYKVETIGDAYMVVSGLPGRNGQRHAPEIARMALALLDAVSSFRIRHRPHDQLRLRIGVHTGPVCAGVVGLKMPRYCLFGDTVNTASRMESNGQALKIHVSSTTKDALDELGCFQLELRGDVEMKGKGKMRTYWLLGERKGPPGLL
# JMJD2C inh: inhibitors of GASC-1 histone demethylase, primary screen, biochemical, fluorescence, DELFIA europium; hit rate 0.069% among 330,000; inhibition, % at 2.35 µM; Lysine-specific demethylase 4C (Homo sapiens), Q9H3R0; GST-JMJD2C(1-420) H3K9me3 demethylation;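 active = more than half of a compound's replicate wells show inhibition beyond 50%, single wells judged on their own value; inconclusive = some, but no more than half, of replicates pass 50% inhibition; inactive = no replicate passes 50% inhibition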;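 note: signal counts dimethyl H3K9 product captured on neutravidin plate; 0% = median of DMSO wells and 100% = 0.3 times that DMSO median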
# GC-A act: GC-A stimulated cGMP production enhancers – HEK293 GC-A cells, cGMP TR-FRET, EC30 ANP, primary screen; Atrial natriuretic peptide receptor 1 (Homo sapiens), P16066; hit rate 0.14% among 370,000; 0% at EC30 ANP, 100% saturating ANP; activation, % at 10 µM; in the data active = activation above about 40%
# aDG glyco up: activators of alpha-DG glycosylation, primary screen, uHTS, Pro5-aDG cells, AlphaScreen; hit rate 0.22% among 360,000; activation, % at 10 µM; alpha-DG glycosylation AlphaScreen (IIH6); 0% Pro5, 100% B10-LARGE cell signal; AID 624168, 2012;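 active = activation of at least 8% versus controls, or a plate z-score of at least 8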;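 note: Pro5 are CHO cells carrying HIG-tagged alpha-DG that lacks glycosylation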
# The depositor's hits bear a star; ? = inconclusive; . = no result shown. Hits are enriched below; roughly 3% of the tested compounds scored in any of these assays.
SMILES,NR3A LBD binder,Lipid droplet,GC-B act,JMJD2C inh,GC-A act,aDG glyco up
CCN(CC)CCCN=Cc1c(O)n(-c2ccccc2F)c(=O)[nH]c1=O,0.8,.,-5.2,4.5,-1.9,-0.2
Cc1cc(N2CCNC[C@H]2C)ccc1N1CCN[C@@H](C)C1,.,.,0.2,.,1.6,.
N=C(N)c1c(O)n(C2CCCCC2)c(=O)n(C2CCCCC2)c1=O,18.4*,-2.0,-2.8,6.8,-3.5,0.5
Oc1cc(O)cc(/C=C/c2ccc(O)cc2O)c1,11.3*,.,.,-4.2,.,-0.3
O=C(N/N=C/c1c(O)n(C2CCCCC2)c(=S)[nH]c1=O)c1ccccc1O,21.8*,-1.6,-1.8,12.7,-0.6,0.0
CCN1CCN(Cc2ccccc2C)CC1,40.3*,-1.2,5.4,-5.0,0.8,-0.1
Cc1ccc(OC(=O)N(C)C[C@@H]2OCc3ccccc3-c3c(n(C)c4ccccc34)C(=O)N([C@H](C)CO)C[C@H]2C)cc1,.,.,0.6,.,-2.9,.
CN1C(=O)C(Cc2ccc(OCc3ccccc3)cc2)C(=O)N(C)C1=O,-0.5,.,0.1,50.5*,8.5,0.1
COc1cc(/C=C/c2nc3ccccc3c(=O)n2-c2cccc(O)c2)ccc1O,-3.6,30.9,48.8*,-5.0,23.9,-0.3
Cc1c(N=Nc2c(O)n(Cc3ccccc3)c(=O)[nH]c2=O)c(=O)n(-c2ccccc2)n1C,14.8*,-4.5,1.9,14.5,-3.8,0.6
CCC(C)NC(=O)c1c(N)n(Cc2ccc3c(c2)OCO3)c2nc3ccccc3nc12 (stereo not drawn),15.0*,.,21.8,37.6,5.9,3.8
COc1ccc(-c2cc(=NCC(=O)O)c3ccccc3o2)cc1,13.3*,-8.8,.,-15.1,.,-0.1
CCN(CC)CCCN=Cc1c(O)n(-c2cccc(C)c2C)c(=O)[nH]c1=O,10.8*,.,3.7,-0.3,2.9,-0.2
C[C@@H]1CNCCN1c1ccc(N2CC[C@@H](O)C2)c(C#N)c1,.,.,2.0,.,-0.7,.
O=C1NC(=O)C(C(CC(=O)c2ccccc2)c2ccccc2)C(=O)N1 (stereo not drawn),-0.3,-1.2,4.2,53.1*,-3.2,-0.1
C=C1C(O)[C@@H]2O[C@]3(CC[C@H](/C=C/C(C)[C@@H]4CC(C)=CC5(O[C@H](C[C@@](C)(O)C(=O)O)CCC5O)O4)O3)CC[C@H]2O[C@@H]1C(O)CC(C)[C@H]1OC2(CCCCO2)CCC1C (stereo partly drawn),12.9*,.,.,.,.,.
CCCNC(=O)N1[C@H]2CC[C@@H]1C(C(=O)OC)=C(c1ccc(Cl)c(C(F)(F)F)c1)C2,23.7*,.,-1.8,-8.4,-0.7,0.6
NCCc1ccc(OCc2ccccc2)c(OCc2ccccc2)c1,0.5,.,-15.3,-8.5,-17.0,-0.1
CN1CCN(c2ccc(C=O)cc2)CC1,-4.1,10.8,-4.6,59.1*,1.2,4.6
Cc1c(N=Cc2c(O)n(Cc3ccccc3)c(=O)[nH]c2=O)c(=O)n(-c2ccccc2)n1C,-1.1,-7.1,-2.5,-6.1,-1.4,-0.3
COC(=O)C1=C(c2ccc(OC(F)(F)F)cc2)C[C@@H]2CC[C@H]1N2C(=O)NCC1CC1,1.3,.,125.6*,3.6,-0.3,0.6
c1ccc(Cn2nnnc2C2CN=C(c3ccccc3)c3ccccc3N2)cc1 (stereo not drawn),.,.,-23.1,.,-15.8,.
O=[N+]([O-])c1ccc(N2CCCCCC2)c2ncccc12,21.2*,0.0,1.5,1.2,0.5,-0.2
CCN(CC)c1ccc(/C=C2\C(=O)NC(=O)N(Cc3ccco3)C2=O)cc1,23.6*,3.7,1.7,?,15.1,-0.2
O=c1[nH]c(=S)[nH]c(O)c1N=Nc1cc(S(=O)(=O)Nc2ccc(Cl)cc2)ccc1Cl,12.8*,.,-9.5,-3.1,-4.2,-0.2
SMILES,NR3A LBD binder,Lipid droplet,GC-B act,JMJD2C inh,GC-A act,aDG glyco up
O=C1NC(=O)C(=Cc2ccc(-c3ccccc3[N+](=O)[O-])o2)C(=O)N1,-2.1,-13.4,13.1,1.0,38.1,0.2
c1ccc(Cc2cnc(N3CCNCC3)nc2)cc1,.,.,2.8,.,-2.8,.
O=c1[nH]c(=O)n(Cc2ccccc2)c(O)c1/C=C1\C=Nc2ccccc21,10.1*,16.2,-3.5,11.5,8.7,-0.2
Cc1cc(N2CCNC[C@H]2C)ccc1N1CC[C@@H](O)C1,.,.,-5.7,.,-0.3,.
O=C1NC(=O)C(=Cc2ccc(-c3cc(Cl)ccc3[N+](=O)[O-])o2)C(=O)N1,0.9,-14.3,16.7,?,49.9*,-0.2
COc1cc(/C=C/c2nc3ccccc3c(=O)n2-c2ccccc2O)ccc1O,-22.9,12.5,22.2,-5.2,11.2,-0.4
Cc1cc(N2CCNC[C@H]2C)ccc1N1CCN[C@H](C)C1,.,.,2.0,.,2.3,.
COC(=O)C1=C(c2ccc(OC(F)(F)F)cc2)C[C@@H]2CC[C@H]1N2C(=O)NCCO,1.3,.,6.4,-4.2,1.5,-0.1
O=C(Cn1ncc2c3ccccc3n(Cc3ccccc3F)c2c1=O)N1CCC2(CC1)OCCO2,-0.9,9.1,41.5*,2.2,29.4,0.0
COC(=O)C1=C(N)Oc2c(c(=O)oc3ccccc23)[C@]12C(=O)N(C)c1ccccc12,16.9*,.,-5.0,3.3,-3.0,0.4
COc1cc(CC2C(=O)N(C)C(=O)N(C)C2=O)ccc1OCc1ccccc1,-5.0,.,-1.1,52.5*,1.5,0.1
C=CC1C[N+]2(C)CCC1CC2C(O)c1ccnc2ccccc12 (stereo not drawn),.,.,2.3,.,3.7,.
CC(=O)N1c2ccccc2C(c2ccccc2)=NCC1C(=O)NC1CCCCC1 (stereo not drawn),.,.,-1.4,.,-2.7,.
COC(=O)C1C(c2ccc(I)cc2)CC2CCC1N2C (stereo not drawn),.,.,-11.0,.,-3.3,.
CCC(C)NC(=O)c1c(N)n(CC2CCCO2)c2nc3ccccc3nc12 (stereo not drawn),-20.1,.,1.8,112.8,10.2,0.5
O=[N+]([O-])c1ccc(N2CCCCC2)c2ncccc12,0.0,-0.2,-1.8,3.1,2.1,0.8
COc1ccc(Cc2cn(C)c(N)n2)cc1,.,.,3.7,.,1.5,.
C[C@H](NC(=O)OCc1ccccc1)[P+](=O)O,.,.,4.0,.,-2.0,.
O=C(N/N=C/c1c(O)n(C2CCCCC2)c(=S)[nH]c1=O)c1ccccc1,-6.1,-1.3,3.0,1.1,-2.0,-0.2
CCN(CC)c1ccc(/C=C2/C(=O)NC(=O)N(CC3CCCO3)C2=O)cc1 (stereo not drawn),9.5,.,7.9,-7.2,18.6,-0.1
